Assay results taken from ChEMBL document CHEMBL3822365, “Probing the Anticancer Action of Oridonin with Fluorescent Analogues: Visualizing Subcellular Localization to Mitochondria” (J Med Chem, 2016).
The source made the active and inactive calls. The calls are words filed in the database; no cut-off is given here.

Tests used:
[1] = Cytotoxicity against human Bel7402 cells assessed as growth inhibition at 100 uM after 72 hrs by MTT assay; format: functional; details: Bel-7402, 72 h, read-out: GI
In short: (§1)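 Bel-7402 cells exposed to compound for 72 h, then MTT read-out of percent growth inhibition at the single stated concentration. Values are the mean of three independent experiments.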

[2] = Cytotoxicity against human Bel7402 cells assessed as growth inhibition at 10 uM after 72 hrs by MTT assay; format: functional; details: Bel-7402, 72 h, read-out: GI; in short: as §1
[3] = Cytotoxicity against human Bel7402 cells assessed as growth inhibition at 1 uM after 72 hrs by MTT assay; format: functional; details: Bel-7402, 72 h, read-out: GI; in short: as §1
HepG2 [4] = experiment: Cytotoxicity against human HepG2 cells assessed as inhibition of cell proliferation after 72 hrs by MTT assay; format: functional, cell-based; details: HepG2, 72 h
In short: (§2)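 Log-phase cells seeded at 5 × 10^4 cells/mL and exposed to compound for 72 h at 37 °C, 5% CO2. MTT (5 mg/mL) added for a further 4 h, formazan dissolved in DMSO, OD read at 490 nm. Negative reference 0.1% DMSO, positive reference paclitaxel. IC50 given as mean ± SD, n = 3.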

A549 [5] = experiment: Cytotoxicity against human A549 cells assessed as inhibition of cell proliferation after 72 hrs by MTT assay; format: functional, cell-based; details: A549, 72 h; in short: as §2
HeLa = experiment: Cytotoxicity against human HeLa cells assessed as inhibition of cell proliferation after 72 hrs by MTT assay; format: functional, cell-based; in short: as §2
A549 [6] = experiment: Dissipation of mitochondrial membrane potential in human A549 cells at 10 uM after 36 hrs by JC-1 staining based confocal microscopy; format: functional, cell-based
In short: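 A549 cells were exposed to 10 μM compound for 36 h or left untreated. They were then loaded with 10 μg/mL JC-1 for 30 min at 37 °C and washed 5 min in PBS. The red-to-green fluorescence shift was viewed by confocal microscopy. Done in triplicate.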

A549 [7] = experiment: Induction of apoptosis in human A549 cells assessed as cytochrome c release from mitochondria to cytosol at 3 uM after 24 to 48 hrs by MitoTracker probe/DAPI staining based confocal laser scanning microscopy; format: functional, cell-based
In short: (§3)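 A549 cells exposed to compound for 24 or 48 h, then stained with MitoTracker Red for 30 min. Cells fixed in 4% formaldehyde, permeabilized with 0.2% Triton X-100 and blocked in 5% BSA for 1 h. Anti-cytochrome c primary antibody applied overnight at 4 °C, then Alexa Fluor 488 goat anti-rabbit for 2 h. DAPI nuclear counterstain, imaged by confocal microscopy.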

A549 [8] = experiment: Induction of apoptosis in human A549 cells assessed as cytochrome c release from mitochondria to cytosol at 5 uM after 24 to 48 hrs by MitoTracker probe/DAPI staining based confocal laser scanning microscopy; format: functional, cell-based; in short: as §3
HepG2 [9] = experiment: Drug uptake in human HepG2 cells at 5 uM after 1 hr by inverted confocal microscopy; format: ADME, cell-based; details: hepg2, 1 h
In short: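 HepG2 cells were incubated with probe at 5 μM for 1 h and then examined by fluorescence microscopy for intracellular staining.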

HepG2 [10] = experiment: Drug uptake in human HepG2 cells at 1 uM after 5 mins by inverted confocal microscopy; format: ADME, cell-based; details: hepg2, 5 min
A549 [11] = experiment: Drug uptake in human A549 cells at 1 uM after 5 mins by inverted confocal microscopy; format: ADME, cell-based; details: a549, 5 min
HepG2 [12] = experiment: Drug uptake in human HepG2 cells at 1 uM after 12 hrs by inverted confocal microscopy; format: ADME, cell-based; details: hepg2, 12 h
In short: (§4)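 Live A549 or HepG2 cells were given 1 μM probe for 12 h and washed with media. Confocal imaging used ex 405/em 460 nm at 40× on an inverted microscope. Each experiment was repeated three times.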

[13] = Drug uptake in human A549 cell cytoplasm at 1 uM after 12 hrs by inverted confocal microscopy; format: ADME, cell-based; details: a549, 12 h; in short: as §4
[14] = Drug uptake in mitochondria of human A549 cells at 1 uM after 1 hr by MitoTracker staining based confocal laser scanning microscopy; format: ADME; details: a549, 1 h
In short: (§5)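 A549 cells were treated with 1 μM probe for 1, 3, 12 or 24 h and washed in PBS. They were then stained with MitoTracker Red CMXRos (200 nM, 0.5 h), washed in cold PBS, fixed with paraformaldehyde and imaged by confocal laser scanning microscopy. Mitochondrial overlap was quantified as Pearson's coefficient (Rr).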

[15] = Drug uptake in mitochondria of human A549 cells at 1 uM after 12 hrs by MitoTracker staining based confocal laser scanning microscopy; format: ADME; details: a549, 12 h; in short: as §5
[16] = Drug uptake in mitochondria of human A549 cells at 1 uM after 24 hrs by MitoTracker staining based confocal laser scanning microscopy; format: ADME; details: a549, 24 h; in short: as §5
A549 [17] = experiment: Dissipation of mitochondrial membrane potential in human A549 cells at 1 uM by JC-1 staining based confocal microscopy; format: functional, cell-based; details: TDE = time-dependent effect
In short: (§6)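 A549 cells were exposed to 1 μM compound for 12 to 48 h. They were then loaded with JC-1 at 10 μg/mL for 30 min at 37 °C and washed in PBS for 5 min. Aggregate (red, ex 525/em 600 nm) and monomer (green, ex 490/em 535 nm) signals were read by microplate reader or confocal microscope. Value is the red:green ratio, 10000 cells per condition, mean ± SD of three independent experiments.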

A549 [18] = experiment: Dissipation of mitochondrial membrane potential in human A549 cells assessed as ratio of red to green fluorescence at 1 uM after 12 to 48 hrs by JC-1 staining based confocal microscopy; format: functional; in short: as §6
A549 [19] = experiment: Dissipation of mitochondrial membrane potential in human A549 cells assessed as ratio of red to green fluorescence at 1 uM after 48 hrs by JC-1 staining based confocal microscopy; format: functional; in short: as §6
A549 [20] = experiment: Drug uptake in human A549 cells at 1 uM preincubated with oridonin for 24 hrs followed by compound addition measured after 1 hr by confocal microscopy; format: ADME, cell-based; details: a549, 1 h
A549 [21] = experiment: Drug uptake in human A549 cells at 1 uM preincubated with compound 25 for 24 hrs followed by compound addition measured after 1 hr by confocal microscopy; format: ADME, cell-based; details: a549, 1 h
A549 [22] = experiment: Drug uptake in human A549 cells at 1 uM preincubated with compound 26 for 24 hrs followed by compound addition measured after 1 hr by confocal microscopy; format: ADME, cell-based; details: a549, 1 h
HepG2 [23] = experiment: Drug uptake in human HepG2 cells at 50 to 100 uM after 1 hr by inverted confocal microscopy; format: ADME, cell-based; details: hepg2, 1 h
In short: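 HepG2 cells incubated with probe for 1 h, then intracellular fluorescence imaged by fluorescence microscopy.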

[24] = Antiproliferative activity against human NCI-H929 cells assessed as reduction in cell viability after 24 to 72 hrs by MTT assay; format: functional, cell-based

SMILES	inhibition of growth at 100 µM [1] [%]	inhibition of growth at 10 µM [2] [%]	inhibition of growth at 1 µM [3] [%]	IC50 (HepG2 [4]) [µM]	IC50 (A549 [5]) [µM]	IC50 (HeLa) [µM]	other results
C=C1C(=O)[C@]23[C@H](O)[C@H]1CC[C@H]2[C@@]12CO[C@]3(O)[C@@H](O)[C@@H]1C(C)(C)CC[C@@H]2O [ORIDONIN]	94.6	94.8	37.9	15.2	10.4	17.8	Activity (A549 [6]): Active; Activity (A549 [7]): Active; Activity (A549 [8]): Active
C=C1C(=O)[C@]23[C@H](OC(=O)CCCC(=O)OCCCCOC(=O)c4cc5ccc(N(CC)CC)cc5oc4=O)[C@H]1CC[C@H]2[C@@]12CO[C@@]3(O)[C@@H](O)[C@@H]1C(C)(C)CC[C@@H]2O	93.8	94	88.6	2.6	5.1	2	Drug uptake (HepG2 [9]): Active; Drug uptake (HepG2 [10]): Active; Drug uptake (A549 [11]): Active; Drug uptake (HepG2 [12]): Active; Drug uptake [13]: Active; Drug uptake [14]: Active; Drug uptake [15]: Active; Drug uptake [16]: Not Active; Activity (A549 [17]): tde; Ratio (A549 [18]): 1.496; Ratio (A549 [19]): 0.312; Activity (A549 [20]): Not Active; Drug uptake (A549 [21]): Not Active; Drug uptake (A549 [22]): Active
CCN(CC)c1ccc2cc(C(=O)OCCO)c(=O)oc2c1	9.5	3.7	0.7				Drug uptake (HepG2 [23]): Not Active
C=C1C(=O)[C@]23[C@H](OC(=O)CCCC(=O)OCCOC(=O)c4cc5ccc(N(CC)CC)cc5oc4=O)[C@H]1CC[C@H]2[C@@]12CO[C@@]3(O)[C@@H](O)[C@@H]1C(C)(C)CC[C@@H]2O	94.6	85	4.9				
C[C@H]1C(=O)[C@]23[C@H](O)[C@H]1CC[C@H]2[C@@]12CO[C@@]3(O)[C@@H](O)[C@@H]1C(C)(C)CC[C@@H]2O	57.2	4.2	2.1	70.6	67	52.7	
C=C1C(=O)[C@]23[C@H](O)[C@H]1CC[C@H]2[C@]12CCCC(C)(C)[C@H]1[C@H](O)[C@@]3(O)OC2							IC50 [24]: 0.85 µM
C=C1C(=O)[C@]23[C@H](OC(=O)Cc4cc(=O)oc5cc(N(C)C)ccc45)[C@H]1CC[C@H]2[C@@]12CO[C@@]3(O)[C@@H](O)[C@@H]1C(C)(C)CC[C@@H]2O	92.4	94.5	13.6				
